NR1D1 modulator: modulators of Rev-erb alpha DNA binding, primary screen, biochemical, FITC-DNA, fluorescence polarization, uHTS; Nuclear receptor subfamily 1 group D member 1 (Homo sapiens), P20393; Rev-erbα–FITC-DNA binding, 90 min; activity, % at 10 µM; 0.79% of 370,000 active; AID 1259318, 2017;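 active = activity above about 14%, limit read from the data; passing the limit was not always enough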
Target sequence (P20393 whole entry, looked up): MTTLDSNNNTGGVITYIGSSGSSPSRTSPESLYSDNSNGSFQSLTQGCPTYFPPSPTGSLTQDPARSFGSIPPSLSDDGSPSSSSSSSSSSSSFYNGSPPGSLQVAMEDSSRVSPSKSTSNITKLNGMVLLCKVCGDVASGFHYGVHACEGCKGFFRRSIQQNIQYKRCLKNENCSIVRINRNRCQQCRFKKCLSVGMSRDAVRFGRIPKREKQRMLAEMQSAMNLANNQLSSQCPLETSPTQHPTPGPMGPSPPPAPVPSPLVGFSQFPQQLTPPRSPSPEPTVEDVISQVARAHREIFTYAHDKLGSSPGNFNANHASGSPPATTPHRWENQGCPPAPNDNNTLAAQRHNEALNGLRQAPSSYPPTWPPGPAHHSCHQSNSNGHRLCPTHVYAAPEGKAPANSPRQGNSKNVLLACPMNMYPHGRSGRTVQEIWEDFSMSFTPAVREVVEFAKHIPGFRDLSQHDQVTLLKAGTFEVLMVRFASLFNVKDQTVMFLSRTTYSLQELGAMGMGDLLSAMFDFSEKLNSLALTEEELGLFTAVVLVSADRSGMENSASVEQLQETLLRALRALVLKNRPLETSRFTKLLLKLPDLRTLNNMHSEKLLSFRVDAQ
MC4R ag barr: MC4R agonists recruiting beta-arrestin, primary screen, cell-based, luminescence, agonist arm of biased-ligand search. AID 540308, 2011. U2OS MC4R beta-arrestin complementation; percent of melanotan II response, DMSO zero. 0.98% of 360,000 active. Melanocortin receptor 4 (Homo sapiens), P32245. activation, % at 8.9 µM;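 active = activation above a per-plate cutoff, the mean activation of sample wells on that plate plus 3 SD, cut at about 8% in these data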
NR2E3 ag-1: inhibitors of NR2E3-RetCOR corepressor binding, primary screen, NR2E3 agonist project, biochemical, TR-FRET, GST-NR2E3, biotin-RetCOR; Photoreceptor-specific nuclear receptor (Homo sapiens), Q9Y5X4; 1536-well; inhibition of corepressor binding, % at 4.78 µM; 0.12% of 320,000 active;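 active = percent inhibition above the cutoff of mean plus 3 SD of all tested compounds, set per screening campaign, cut at about 20% in these data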
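Test system – NR2E3–RetCOR corepressor complex · Quantity – NR2E3 fusion 1.35 nM · Buffer or medium – Tris pH 7.5 · Incubation – Compound–protein incubation for 5 h at 4 °C · Technique – TR-FRET, Eu(K)-anti-GST donor, streptavidin-D2 acceptor, ex 340, em 617/671 nm · Evaluation – percent inhibition of 671/617 nm emission ratio versus biotin and DMSO controls · Plate – 1536-well format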
MC4R antagonist: MC4R antagonists of cAMP signaling, primary screen, cell-based, TR-FRET, antagonist arm of biased-ligand search; Melanocortin receptor 4 (Homo sapiens), P32245; MC4R-expressing cells, MTII-stimulated cAMP, LANCE TR-FRET; inhibition, % at 6.5 µM; 0.48% of 360,000 active;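 active = inhibition above its plate's cutoff, the mean of tested wells on that plate plus 3 SD, cut at about 29% in these data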
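Assay system: human MC4R-expressing U2OS cells; reagent: Melanotan II stimulation of cells; dosing: 6.5 µM single dose; timing: compound 30 min, challenge 1 h, detection 1 h; signal: TR-FRET cAMP assay; replicates: one well per compound, no replicates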
PG9 binder: binders of HIV-1 gp120 antibody PG9, primary screen, biochemical, TR-FRET. inhibition, % at 6.7 µM. TR-FRET gp120-PG9 antibody binding. 0.43% of 360,000 active; in the data active = inhibition above about 8.5%
NR2E3 ag-2: NR2E3 agonists in two-hybrid cells, primary screen, cell-based, luminescence, CHO-S, Gal4-NCOR/VP16-NR2E3; Photoreceptor-specific nuclear receptor (Homo sapiens), Q9Y5X4; inhibition of corepressor binding, % at 3.98 µM; luciferase; AID 602229, 2012; 0.35% of 360,000 active;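 active = inhibition above the mean of all tested compounds plus 3 SD, cut at about 70% in these data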;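 note: higher means lower luciferase signal from less NR2E3 corepressor binding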
Rev-erbA confirm: modulators of Rev-erb alpha DNA binding, confirmation, biochemical, FITC-DNA, fluorescence polarization, single point | 90 min | shares compounds with NR1D1 modulator | 61% of 3,000 active | activation, % at 25 µM;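 active = activation at or above a set limit, or at least 3 SD above the negative control mean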
RORg counter: modulation of RORgamma DNA binding, dose response, counter-screen for Rev-erb alpha modulator project, biochemical, fluorescence polarization, FITC-DNA. shares compounds with NR1D1 modulator. purified RORgamma protein-FITC-DNA binding. IC50, µM. 8% of 910 active. AID 1259320, 2017;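 active = Compounds whose fitted half-maximal concentration for disrupting protein-DNA binding is below 10 micromolar; the record names Rev-erb in its text, so the target is in doubt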
Large screens that a line does not name were inactive (follow-up assays come after a bar, where shown). Compounds with a hit are over-represented: about 2.7% of the library has one in this group of screens.

COc1ccc2cc(/C=N/NC(=O)CN(c3ccccc3C)S(=O)(=O)c3ccccc3)c(Cl)nc2c1	NR1D1 modulator 29 | Rev-erbA confirm inactive
COC(=O)C1=CN(c2ccc(N3CCOCC3)cc2)C(N)=C(C#N)C1c1cccc(F)c1 (centres undefined)	NR1D1 modulator 24 (no result: MC4R ag barr, NR2E3 ag-1, MC4R antagonist, NR2E3 ag-2) | Rev-erbA confirm inactive
Cc1ccc(-n2nc(C(=O)c3ccccc3)n3c(=O)cc(-c4ccccc4)nc23)cc1	NR1D1 modulator 48.9 | Rev-erbA confirm inactive
Cc1cc(C)c(N=C2SCC(=O)N2Cc2ccco2)c(C)c1	NR1D1 modulator 43.2 | Rev-erbA confirm 36.8 | RORg counter inactive
Cc1ccc(C(=O)Nc2ccc3ccccc3c2)cc1	none
COc1cc(-c2cc(NC=O)c3ncc(-c4cccc(C(=O)N(C)C)c4)n3c2)cc(OC)c1OC	none (no result: NR2E3 ag-1)
Cc1nc(N2CCC(C)CC2)c2c(C)c(C(=O)Nc3cccc(C(F)(F)F)c3)sc2n1	none
Cc1sc2nc(N3CCOCC3)[nH]c(=O)c2c1-c1ccccc1	NR1D1 modulator 93.8 | Rev-erbA confirm 128.3 | RORg counter inactive
O=[N+]([O-])c1ccc(O)c(-c2cc(C(F)(F)F)nc(-c3ccccc3)n2)c1	NR1D1 modulator 133.2 | Rev-erbA confirm 159.3 | RORg counter 7.96
Cc1cc(N2C(=O)C(O)=C(C(=O)c3cccs3)C2c2ccccc2)no1 (centres undefined)	none
COC(=O)Cc1ccc(NC(=O)c2ccc3c(c2)C(=O)N(Cc2ccco2)C3=O)cc1	none
Cc1noc(C)c1COc1ccccc1C(=O)NCCOc1ccccc1	none (no result: NR2E3 ag-1)
CC(=O)OCC1OC(n2c(-c3ccc(Cl)cc3)ccc(C#N)c2=S)C(OC(C)=O)C(OC(C)=O)C1OC(C)=O (centres undefined)	NR1D1 modulator 54.5 (no result: NR2E3 ag-1) | Rev-erbA confirm 40.7 | RORg counter inactive
CC1=NN2C(=N)/C(=C\c3cc(C)n(-c4ccccc4)c3C)C(=O)N=C2S1	none
O=C(CSc1nnc2ccc(-c3ccccn3)nn12)Nc1cccc(F)c1	NR1D1 modulator 21.6 (no result: NR2E3 ag-1) | Rev-erbA confirm 15.7
Cc1cc(/C=C2\C(=N)N3N=C(C(C)C)SC3=NC2=O)c(C)n1Cc1ccccc1	none
Cc1ccsc1C1Nc2ccc3ncccc3c2C2=C1C(=O)CCC2 (centres undefined)	none
O=S(=O)(Nc1c(S(=O)(=O)c2ccccc2)c2nc3ccccc3nc2n1C1CCCCC1)c1ccccc1	none
O=C(Nc1ccc(S(=O)(=O)N2CCOCC2)cc1)c1ccc(S(=O)(=O)N2CCOCC2)cc1	none
COc1ccc(-c2c(C#N)c(C)nc3c2C(=O)c2ccccc2-3)cc1	NR1D1 modulator 150.6 | Rev-erbA confirm 122.2
CC(=O)Nc1sc(C)c(C)c1C(=O)OCC(=O)NCc1ccc(Cl)cc1	NR1D1 modulator 24 | Rev-erbA confirm inactive
CCn1ncc(Br)c1C(=O)Nc1cc(C(=O)OC)ccc1C(=O)OC	NR1D1 modulator 44.8 | Rev-erbA confirm 24.2
CCOc1ccc(S(=O)(=O)Nc2cc(Sc3ncn[nH]3)c3oc(=O)sc3c2)cc1	none (no result: NR1D1 modulator, MC4R ag barr, MC4R antagonist, PG9 binder, NR2E3 ag-2)
COC(=O)c1ccccc1NC(=O)C1=CC(c2cccs2)=NS(=O)(=O)N1C	NR1D1 modulator 52.0 | Rev-erbA confirm 31.7 | RORg counter 3.02
CC(C)(C)n1nnnc1C(c1ccncc1)N1CCN(c2ccc(O)cc2)CC1 (centres undefined)	none
COc1ccc(Cl)cc1NC(=O)c1cnc2sccn2c1=O	NR1D1 modulator 33 | Rev-erbA confirm 32
CCCCCc1ccc(OCCCC[n+]2ccc(C)cc2)c(CCCCC)c1	NR1D1 modulator 21 | Rev-erbA confirm 25
CCN(CC)C(=O)Cn1cc(/C=C(\C#N)C(=O)N2CCN(c3ccccc3)CC2)c2ccccc21	none
CCCn1c(=S)[nH]c2cc(C(=O)NCc3ccccc3OC)ccc2c1=O	NR1D1 modulator 36 (no result: NR2E3 ag-1) | Rev-erbA confirm 27
Cc1ccc(CNc2nc3ccccc3n3nnnc23)cc1	NR1D1 modulator 115 | Rev-erbA confirm 71 | RORg counter inactive
COc1cc2c3nnc(-c4ccc(F)cc4)c-3cn(Cc3ccc(F)cc3)c2cc1OC	NR1D1 modulator 35.3 | Rev-erbA confirm 27.3
COc1ccc(-n2cc(C(=O)c3cc4ccccc4oc3=O)c(C(C)=O)n2)cc1	NR1D1 modulator 23 | Rev-erbA confirm inactive
Cc1ccc(C(=O)CCNc2ccccc2)o1	none
COc1ccccc1NC(=O)c1oc2ccccc2c1NC(=O)c1ccco1	NR1D1 modulator 27.4 | Rev-erbA confirm inactive
Cc1cc(N/N=C/c2cccc(Cl)c2)nc(NCc2ccccc2)n1	none
CN(C)Cc1c(C(=O)N/N=C/c2cccnc2)nnn1-c1nonc1N	none
CC1CC1C(=O)Nc1nc(-c2cccs2)c(-c2cccs2)s1 (centres undefined)	NR1D1 modulator 53.4 | Rev-erbA confirm 74.8 | RORg counter inactive
O=C(NCc1ccccc1)C(c1cc2ccccc2o1)n1c(=O)c(-c2ccccc2)nc2ccccc21 (centres undefined)	NR1D1 modulator 46.9 (no result: MC4R ag barr, NR2E3 ag-1, MC4R antagonist, NR2E3 ag-2) | Rev-erbA confirm 28.0 | RORg counter inactive
COc1ccc(C2=NN(C(=O)CSc3nc(=O)n4cc(C)ccc4n3)C(c3ccc(C)cc3)C2)cc1 (centres undefined)	NR1D1 modulator 57.5 | Rev-erbA confirm 19.8
Cc1occc1C(=O)NCCc1cccc(Cl)c1	none
Cc1cc(C)cc(C(=O)NC(=S)Nc2ccc(-c3cc4ccccc4oc3=O)cc2)c1	NR1D1 modulator 70 | Rev-erbA confirm 36
COc1ccc2nc(NC(=O)CSc3nnc(C)s3)sc2c1	none
O=C(Cn1c2ccccc2c(=O)c2ccccc21)Nc1cccc(F)c1	NR1D1 modulator 28.0 | Rev-erbA confirm inactive
Cc1ccc(C(=O)N2CCN(Cc3ccc4c(c3)OCO4)CC2)cc1S(=O)(=O)N1CCOCC1	none

Bioassay records from PubChem.
